Source: ChEMBL document CHEMBL3045454, “Synthesis and fungicidal activity of aryl carbamic acid-5-aryl-2-furanmethyl ester” (2010)

Assays:
[1] = system: Fusarium oxysporum; assay: Fungicidal activity Fusarium oxysporum assessed as inhibition of mycelium growth at 50 mg/L at 24 degC measured after 2 days; conditions: 48 h
[2] = system: Corynespora cassiicola; assay: Fungicidal activity Corynespora cassiicola assessed as inhibition of mycelium growth at 50 mg/L at 24 degC measured after 2 days; conditions: 48 h
[3] = system: Culex pipiens pallens; assay: Larvicidal activity against fourth-instar Culex pipiens pallens (mosquito) assessed as mortality at 2000 mg/L measured after 8 days; type: functional; conditions: 192 h
In short: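 Twenty fourth-instar Culex pipiens pallens larvae are placed in 10 mL of the test solution (acetone/distilled water, final 2000 mg L^-1) and reared for 8 days. Mortality is recorded as percent dead. Acetone serves as blank. Four replicates.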

[4] = system: Botrytis cinerea; assay: Fungicidal activity Botrytis cinerea assessed as inhibition of mycelium growth at 50 mg/L at 24 degC measured after 2 days; conditions: 48 h
[5] = system: Plutella xylostella; assay: Insecticidal activity against Plutella xylostella (diamondback moth) assessed as mortality at 600 mg/L measured after 72 hr; type: functional
[6] = system: Corynespora cassiicola; assay: Fungicidal activity Corynespora cassiicola assessed as inhibition of mycelium growth at 50 mg/L at 24 degC measured after 2 days; type: functional; conditions: 48 h
In short: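 Mycelial growth assay on potato dextrose agar. The compound, as a 50 mg L^-1 DMF solution, is mixed into the PDA and a fungus cake is placed on it. DMF serves as blank. Plates are incubated at 24 ± 0.5 °C for 2 days. Mycelial diameters are measured and the inhibitory rate is calculated from them. Three replicates.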

[7] = system: Plutella xylostella; assay: Insecticidal activity against Plutella xylostella assessed as mortality at 5 mg/L measured after 72 hr; type: functional

O=C(NC(=O)c1c(F)cccc1F)OCc1ccc(-c2ccc(F)cc2F)o1
inhibition at 50 µg/mL [1]: 44.6% | inhibition at 50 µg/mL [2]: 42.5% | mortality at 2000 µg/mL [3]: 10% | inhibition at 50 µg/mL [4]: 64% | mortality at 600 µg/mL [5]: 0%

O=C(NC(=O)c1c(F)cccc1F)OCc1ccc(-c2ccccc2Br)o1
inhibition at 50 µg/mL [1]: 42.3% | inhibition at 50 µg/mL [2]: 52.2% | mortality at 2000 µg/mL [3]: 20% | inhibition at 50 µg/mL [4]: 54.3% | mortality at 600 µg/mL [5]: 10%

CC(C)(C)N(NC(=O)c1ccccc1)C(=O)c1ccccc1 [RH-5849]
mortality at 2000 µg/mL [3]: 0%

O=C(NC(=O)c1ccccc1Cl)OCc1ccc(-c2ccc(Br)cc2)o1
inhibition at 50 µg/mL [1]: 10.2% | inhibition at 50 µg/mL [2]: 59.9% | inhibition at 50 µg/mL [6]: 50.2% | mortality at 2000 µg/mL [3]: 10% | inhibition at 50 µg/mL [4]: 34.4% | mortality at 600 µg/mL [5]: 0%

O=C(NC(=O)c1c(F)cccc1F)OCc1ccc(-c2ccc(Br)cc2)o1
inhibition at 50 µg/mL [1]: 7.38% | inhibition at 50 µg/mL [2]: 57.8% | inhibition at 50 µg/mL [6]: 63.3% | mortality at 2000 µg/mL [3]: 0% | inhibition at 50 µg/mL [4]: 62.2% | mortality at 600 µg/mL [5]: 10%

O=C(NC(=O)c1c(F)cccc1F)OCc1ccc(-c2ccc(Cl)cc2)o1
inhibition at 50 µg/mL [1]: 92.3% | inhibition at 50 µg/mL [2]: 71.6% | mortality at 2000 µg/mL [3]: 10% | inhibition at 50 µg/mL [4]: 100% | mortality at 600 µg/mL [5]: 0%

O=C(NC(=O)c1c(Cl)cccc1Cl)OCc1ccc(-c2ccc(F)cc2)o1
inhibition at 50 µg/mL [1]: 35.3% | inhibition at 50 µg/mL [2]: 37.3% | inhibition at 50 µg/mL [6]: 72.7% | mortality at 2000 µg/mL [3]: 0% | inhibition at 50 µg/mL [4]: 37.1% | mortality at 600 µg/mL [5]: 0%

O=C(NC(=O)c1c(Cl)cccc1Cl)OCc1ccc(-c2cccc(Cl)c2)o1
inhibition at 50 µg/mL [1]: 14.5% | inhibition at 50 µg/mL [2]: 19% | inhibition at 50 µg/mL [6]: 53.3% | mortality at 2000 µg/mL [3]: 10% | inhibition at 50 µg/mL [4]: 13% | mortality at 600 µg/mL [5]: 10%

Cc1cc(C)nc(Nc2ccccc2)n1 [PYRIMETHANIL]
inhibition at 50 µg/mL [4]: 48.9%

O=C(NC(=O)c1ccccc1Cl)OCc1ccc(-c2ccc(Cl)cc2)o1
inhibition at 50 µg/mL [1]: 14.5% | inhibition at 50 µg/mL [2]: 66% | inhibition at 50 µg/mL [6]: 75.5% | mortality at 2000 µg/mL [3]: 10% | inhibition at 50 µg/mL [4]: 55.1% | mortality at 600 µg/mL [5]: 0%

O=C(NC(=O)c1c(Cl)cccc1Cl)OCc1ccc(-c2ccccc2Cl)o1
inhibition at 50 µg/mL [1]: 35.3% | inhibition at 50 µg/mL [2]: 34.7% | inhibition at 50 µg/mL [6]: 83.1% | mortality at 2000 µg/mL [3]: 0% | inhibition at 50 µg/mL [4]: 41.4% | mortality at 600 µg/mL [5]: 0%

O=C(NC(=O)c1c(F)cccc1F)OCc1ccc(-c2cccc(Cl)c2)o1
inhibition at 50 µg/mL [1]: 45.4% | inhibition at 50 µg/mL [2]: 50.5% | mortality at 2000 µg/mL [3]: 10% | inhibition at 50 µg/mL [4]: 63.5% | mortality at 600 µg/mL [5]: 0%

N#Cc1nn(-c2c(Cl)cc(C(F)(F)F)cc2Cl)c(N)c1[S+]([O-])C(F)(F)F (stereo unspecified) [FIPRONIL]
mortality at 5 µg/mL [7]: 100%

N#Cc1c(Cl)c(Cl)c(Cl)c(C#N)c1Cl [CHLOROTHALONIL]
inhibition at 50 µg/mL [2]: 23.3%

O=C(NC(=O)c1c(Cl)cccc1Cl)OCc1ccc(-c2ccc(Br)cc2)o1
inhibition at 50 µg/mL [1]: 32.8% | inhibition at 50 µg/mL [2]: 54.4% | inhibition at 50 µg/mL [6]: 64.7% | mortality at 2000 µg/mL [3]: 10% | inhibition at 50 µg/mL [4]: 52.8% | mortality at 600 µg/mL [5]: 0%

O=C(NC(=O)c1c(Cl)cccc1Cl)OCc1ccc(-c2cccc(F)c2)o1
inhibition at 50 µg/mL [1]: 8.82% | inhibition at 50 µg/mL [2]: 12.9% | inhibition at 50 µg/mL [6]: 62% | mortality at 2000 µg/mL [3]: 10% | inhibition at 50 µg/mL [4]: 32.6% | mortality at 600 µg/mL [5]: 20%

O=C(NC(=O)c1ccccc1Cl)OCc1ccc(-c2ccccc2F)o1
inhibition at 50 µg/mL [1]: 1.5% | inhibition at 50 µg/mL [2]: 26.3% | inhibition at 50 µg/mL [6]: 65.3% | mortality at 2000 µg/mL [3]: 10% | inhibition at 50 µg/mL [4]: 34.4% | mortality at 600 µg/mL [5]: 0%

O=C(NC(=O)c1c(F)cccc1F)OCc1ccc(-c2ccccc2F)o1
inhibition at 50 µg/mL [1]: 44.6% | inhibition at 50 µg/mL [2]: 44.5% | mortality at 2000 µg/mL [3]: 0% | inhibition at 50 µg/mL [4]: 70.4% | mortality at 600 µg/mL [5]: 0%

O=C(NC(=O)c1c(Cl)cccc1Cl)OCc1ccc(-c2ccccc2Br)o1
inhibition at 50 µg/mL [1]: 42.3% | inhibition at 50 µg/mL [2]: 39.9% | inhibition at 50 µg/mL [6]: 79.2% | mortality at 2000 µg/mL [3]: 0% | inhibition at 50 µg/mL [4]: 44.8% | mortality at 600 µg/mL [5]: 0%

O=C(NC(=O)c1c(F)cccc1F)OCc1ccc(-c2cccc(F)c2)o1
inhibition at 50 µg/mL [1]: 7.63% | inhibition at 50 µg/mL [2]: 31.5% | inhibition at 50 µg/mL [6]: 38.4% | mortality at 2000 µg/mL [3]: 10% | inhibition at 50 µg/mL [4]: 60.4% | mortality at 600 µg/mL [5]: 0%

O=C(NC(=O)c1ccccc1Cl)OCc1ccc(-c2ccccc2Br)o1
inhibition at 50 µg/mL [1]: 25.2% | inhibition at 50 µg/mL [2]: 42.5% | inhibition at 50 µg/mL [6]: 67.3% | mortality at 2000 µg/mL [3]: 0% | inhibition at 50 µg/mL [4]: 54.3% | mortality at 600 µg/mL [5]: 0%

O=C(NC(=O)c1ccccc1Cl)OCc1ccc(-c2ccccc2Cl)o1
inhibition at 50 µg/mL [1]: 0% | inhibition at 50 µg/mL [2]: 43.8% | inhibition at 50 µg/mL [6]: 69.8% | mortality at 2000 µg/mL [3]: 20% | inhibition at 50 µg/mL [4]: 25% | mortality at 600 µg/mL [5]: 0%

O=C(NC(=O)c1c(F)cccc1F)OCc1ccc(-c2ccc(F)cc2)o1
inhibition at 50 µg/mL [1]: 49.4% | inhibition at 50 µg/mL [2]: 22.1% | inhibition at 50 µg/mL [6]: 56% | mortality at 2000 µg/mL [3]: 0% | inhibition at 50 µg/mL [4]: 58.5% | mortality at 600 µg/mL [5]: 10%

COC(=O)NC(=S)Nc1ccccc1NC(=S)NC(=O)OC [THIOPHANATE METHYL]
inhibition at 50 µg/mL [1]: 34.2%

O=C(NC(=O)c1c(Cl)cccc1Cl)OCc1ccc(-c2ccc(F)cc2F)o1
inhibition at 50 µg/mL [1]: 15.9% | inhibition at 50 µg/mL [2]: 16% | inhibition at 50 µg/mL [6]: 63.3% | mortality at 2000 µg/mL [3]: 10% | inhibition at 50 µg/mL [4]: 27.9% | mortality at 600 µg/mL [5]: 1%

O=C(NC(=O)c1ccccc1Cl)OCc1ccc(-c2cccc(F)c2)o1
inhibition at 50 µg/mL [1]: 14.5% | inhibition at 50 µg/mL [2]: 37.3% | inhibition at 50 µg/mL [6]: 53.3% | mortality at 2000 µg/mL [3]: 10% | inhibition at 50 µg/mL [4]: 48.9% | mortality at 600 µg/mL [5]: 0%

O=C(NC(=O)c1c(Cl)cccc1Cl)OCc1ccc(-c2ccccc2F)o1
inhibition at 50 µg/mL [1]: 1.5% | inhibition at 50 µg/mL [2]: 36% | inhibition at 50 µg/mL [6]: 70.4% | mortality at 2000 µg/mL [3]: 0% | inhibition at 50 µg/mL [4]: 57.3% | mortality at 600 µg/mL [5]: 10%

O=C(NC(=O)c1ccccc1Cl)OCc1ccc(-c2cccc(Cl)c2)o1
inhibition at 50 µg/mL [1]: -3.03% | inhibition at 50 µg/mL [2]: 24.9% | inhibition at 50 µg/mL [6]: 38.6% | mortality at 2000 µg/mL [3]: 0% | inhibition at 50 µg/mL [4]: 24.1% | mortality at 600 µg/mL [5]: 0%

O=C(NC(=O)c1c(Cl)cccc1Cl)OCc1ccc(-c2ccc(Cl)cc2)o1
inhibition at 50 µg/mL [1]: 44.6% | inhibition at 50 µg/mL [2]: 33.3% | inhibition at 50 µg/mL [6]: 67.9% | mortality at 2000 µg/mL [3]: 0% | inhibition at 50 µg/mL [4]: 48.1% | mortality at 600 µg/mL [5]: 10%

O=C(NC(=O)c1c(F)cccc1F)OCc1ccc(-c2ccccc2Cl)o1
inhibition at 50 µg/mL [1]: 41.2% | inhibition at 50 µg/mL [2]: 43.5% | inhibition at 50 µg/mL [6]: 36.6% | mortality at 2000 µg/mL [3]: 0% | inhibition at 50 µg/mL [4]: 66.6% | mortality at 600 µg/mL [5]: 0%

O=C(NC(=O)c1ccccc1Cl)OCc1ccc(-c2ccc(F)cc2)o1
inhibition at 50 µg/mL [1]: 4.46% | inhibition at 50 µg/mL [2]: 38.6% | inhibition at 50 µg/mL [6]: 60.6% | mortality at 2000 µg/mL [3]: 10% | inhibition at 50 µg/mL [4]: 40.6% | mortality at 600 µg/mL [5]: 0%
